Published values gathered from unrelated publications.
Protocols differ between the studies behind these lines.
Target: Fibroblast growth factor receptor 4 (FGFR4, Homo sapiens, UniProt P22455)

C=CC(=O)N1CCC([C@@H]2CCNc3c(C(N)=O)c(-c4ccc(Oc5ccccc5)cc4)nn32)CC1  inhibition (cell-free assay; 1 µM): 10%
C[C@H]1CC[C@H](n2c3cnccc3c3cnc(Nc4ccc5c(n4)CCN(C(=O)CO)C5)nc32)CC1  remaining binding (binding; 1 µM): 100%
COc1ccc2oc(-c3ccc4nc(N)oc4c3)c/c(=N\c3ccccc3NC(=O)CCN)c2c1  remaining binding (binding; 1 µM): 102%
CC(C)S(=O)(=O)c1ccc2nccc(Nc3ccc4sc(C5CCCC5)nc4c3)c2c1  activity vs control (enzyme activity; inhibitor; 1 µM): 108%
C=CC(=O)N1CCC[C@@H](n2nc(-c3ccc(Oc4ccccc4)cc3)c3c(N)ncnc32)C1  inhibition (enzyme activity; inhibitor; 1 µM): 8%
CCCCC(=O)Nc1ccc(-c2ccc3ncn(CCC)c(=O)c3c2)cn1  remaining binding (binding; competition with immobilised ligand; 0.5 µM): 100%
COc1ccc2[nH]c3c4[nH]c5ccc(OC)cc5c4c4c(c3c2c1)C(=O)NC4=O  remaining binding (binding; 1 µM): 85%
C1=C/COCc2cc(ccc2OCCN2CCCC2)Nc2nccc(n2)-c2cccc(c2)COC/1  remaining binding (binding; 0.1 µM): 100%
